According to ChEMBL document CHEMBL4346672, “Antimicrobial and KPC/AmpC inhibitory activity of functionalized benzosiloxaboroles” (Eur J Med Chem, 2019):
≈ marks a conversion by molar mass, not a printed value.

Tests used:
[1] = tested on: Klebsiella pneumoniae ATCC BAA-1705; experiment: Inhibition of beta lactamase KPC-2 in Klebsiella pneumoniae ATCC BAA 1705 assessed as potentiation of meropenem-induced antibacterial activity by measuring meropenem MIC at 16 mg/L incubated for 18 hrs by broth dilution method (reference value: […] mg/L)
[2] = tested on: Klebsiella pneumoniae; experiment: Inhibition of beta lactamase KPC-3 in Klebsiella pneumoniae 83 assessed as potentiation of ceftazidime-induced antibacterial activity by measuring ceftazidime MIC at 16 mg/L incubated for 18 hrs by broth dilution method (reference value: >[…] mg/L)
[3] = tested on: Klebsiella pneumoniae; experiment: Inhibition of beta lactamase KPC-3 in Klebsiella pneumoniae 81 assessed as potentiation of ceftazidime-induced antibacterial activity by measuring ceftazidime MIC at 16 mg/L incubated for 18 hrs by broth dilution method (reference value: >[…] mg/L)
[4] = tested on: Klebsiella pneumoniae; experiment: Inhibition of beta lactamase KPC-2 in Klebsiella pneumoniae 75 assessed as potentiation of ceftazidime-induced antibacterial activity by measuring ceftazidime MIC at 16 mg/L incubated for 18 hrs by broth dilution method (reference value: […] mg/L)
[5] = target: Class A carbapenemase KPC-2 (Escherichia coli) (UniProt A8DS27); experiment: Inhibition of beta lactamase KPC-2 in Escherichia coli 76 assessed as potentiation of ceftazidime-induced antibacterial activity by measuring ceftazidime MIC at 16 mg/L incubated for 18 hrs by broth dilution method (reference value: >[…] mg/L)
[6] = target: Class A carbapenemase KPC-2 (Escherichia coli) (UniProt A8DS27); experiment: Inhibition of beta lactamase KPC-2 in Escherichia coli 76 assessed as potentiation of meropenem-induced antibacterial activity by measuring meropenem MIC at 16 mg/L incubated for 18 hrs by broth dilution method (reference value: >[…] mg/L)
[7] = tested on: Klebsiella pneumoniae; experiment: Inhibition of beta lactamase KPC-3 in Klebsiella pneumoniae 83 assessed as potentiation of meropenem-induced antibacterial activity by measuring meropenem MIC at 16 mg/L incubated for 18 hrs by broth dilution method (reference value: […] mg/L)
[8] = tested on: Escherichia coli; experiment: Inhibition of beta lactamase KPC-3 in Escherichia coli 82 TR assessed as potentiation of ceftazidime-induced antibacterial activity by measuring ceftazidime MIC at 16 mg/L incubated for 18 hrs by broth dilution method (reference value: […] mg/L)
[9] = tested on: Klebsiella pneumoniae; experiment: Inhibition of beta lactamase CMY-2 in Klebsiella pneumoniae 78 assessed as potentiation of ceftazidime-induced antibacterial activity by measuring ceftazidime MIC at 16 mg/L incubated for 18 hrs by broth dilution method (reference value: >[…] mg/L)
[10] = tested on: Klebsiella pneumoniae; experiment: Inhibition of beta lactamase KPC-2 in Klebsiella pneumoniae 75 assessed as potentiation of meropenem-induced antibacterial activity by measuring meropenem MIC at 16 mg/L incubated for 18 hrs by broth dilution method (reference value: […] mg/L)
[11] = tested on: Klebsiella pneumoniae 700603; experiment: Inhibition of extended-spectrum beta lactamase in Klebsiella pneumoniae ATCC 700603 assessed as potentiation of ceftazidime-induced antibacterial activity by measuring diameter of zone inhibition at 0.3 mg incubated for 18 hrs in presence of 10 ug ceftazidime by CLSI disc diffusion method (Rvb=13 mm)
How it was run: (§1)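 EUCAST ESBL combination disc test on Mueller-Hinton agar. Zones were compared between a ceftazidime or cefotaxime disc alone and the same disc plus agent at 0.3 mg per disc. Clavulanic acid discs at 0.01 mg per disc served as reference. Plates were incubated at 35 °C for 18 h. A difference of at least 5 mm was counted as inhibition.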

[12] = tested on: Klebsiella pneumoniae; experiment: Inhibition of beta lactamase SHV-12 in Klebsiella pneumoniae ATCC 700603 assessed as potentiation of ceftazidime-induced antibacterial activity by measuring ceftazidime MIC at 16 mg/L incubated for 18 hrs by broth dilution method (reference value: […] mg/L)
[13] = tested on: Pseudomonas aeruginosa; experiment: Inhibition of beta lactamase VIM in Pseudomonas aeruginosa 698 assessed as potentiation of ceftazidime-induced antibacterial activity by measuring ceftazidime MIC at 16 mg/L incubated for 18 hrs by broth dilution method (reference value: […] mg/L)
[14] = tested on: Pseudomonas aeruginosa; experiment: Inhibition of beta lactamase OXA-15 in Pseudomonas aeruginosa 852 assessed as potentiation of ceftazidime-induced antibacterial activity by measuring ceftazidime MIC at 16 mg/L incubated for 18 hrs by broth dilution method (reference value: >[…] mg/L)
[15] = tested on: Acinetobacter baumannii; experiment: Inhibition of beta lactamase OXA-24 in Acinetobacter baumannii 181 assessed as potentiation of ceftazidime-induced antibacterial activity by measuring ceftazidime MIC at 16 mg/L incubated for 18 hrs by broth dilution method (reference value: >[…] mg/L)
[16] = tested on: Klebsiella pneumoniae 700603; experiment: Inhibition of extended-spectrum beta lactamase in Klebsiella pneumoniae ATCC 700603 assessed as potentiation of cefotaxime-induced antibacterial activity by measuring diameter of zone inhibition at 0.3 mg incubated for 18 hrs in presence of 10 ug cefotaxime by CLSI disc diffusion method (Rvb=19 mm); how it was run: as §1
[17] = tested on: Escherichia coli; experiment: Inhibition of beta lactamase CMY-2 in Escherichia coli 77 assessed as potentiation of ceftazidime-induced antibacterial activity by measuring ceftazidime MIC at 16 mg/L incubated for 18 hrs by broth dilution method (reference value: […] mg/L)
[18] = Dissociation constant, pKa2 of compound in 0.1 M NaOH by potentiometric analysis; type: physicochemical
[19] = Cytotoxicity against human MRC5 cells assessed as cell viability at 16 ug/ml incubated for 72 hrs by MTT assay; type: cell-based; conditions: read-out: Activity
How it was run: (§2)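 MRC-5 pd30 human fibroblasts grown in MEM with 10% FBS, 2 mM L-glutamine, penicillin/streptomycin and 1% non-essential amino acids at 37 °C, 5% CO2. Exponentially growing cells trypsinized and seeded at 8×10^3 cells/well, then dosed 18 h later with 2-fold dilutions (0.5% DMSO final) for 72 h. MTT (1 mg/ml final) added for 1 h at 37 °C, formazan dissolved in DMSO, OD read at 570 nm. Four replicates, expressed as % viable versus control.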

[20] = tested on: Enterococcus faecalis; experiment: Bactericidal activity against Enterococcus faecalis ATCC 29212 measured after 18 hrs by CLSI broth dilution method; type: functional; conditions: ATCC 29212, 18 h
How it was run: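 Strains stored at -80 °C and subcultured twice on tryptic soy agar before testing. Compounds dissolved in DMSO. […] MBC then determined per CLSI recommendations.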

[21] = Cytotoxicity against human MRC5 cells assessed as cell viability at 2 ug/ml incubated for 72 hrs by MTT assay; type: cell-based; conditions: read-out: Activity; how it was run: as §2
[22] = Cytotoxicity against human MRC5 cells assessed as cell viability at 32 ug/ml incubated for 72 hrs by MTT assay; type: cell-based; conditions: read-out: Activity; how it was run: as §2
[23] = Cytotoxicity against human MRC5 cells assessed as cell viability at 4 ug/ml incubated for 72 hrs by MTT assay; type: cell-based; conditions: read-out: Activity; how it was run: as §2
[24] = Cytotoxicity against human MRC5 cells assessed as cell viability at 1 ug/ml incubated for 72 hrs by MTT assay; type: cell-based; conditions: read-out: Activity; how it was run: as §2
[25] = Cytotoxicity against human MRC5 cells assessed as cell viability at 0.5 ug/ml incubated for 72 hrs by MTT assay; type: cell-based; conditions: read-out: Activity; how it was run: as §2

| Structure (SMILES) | MIC [1] [µg/mL] | MIC [2] [µg/mL] | MIC [3] [µg/mL] | MIC [4] [µg/mL] | MIC [5] [µg/mL] | MIC [6] [µg/mL] | MIC [7] [µg/mL] | MIC [8] [µg/mL] | MIC [9] [µg/mL] | MIC [10] [µg/mL] | inhibition zone (IZ) [11] [mm] | MIC [12] [µg/mL] | MIC [13] [µg/mL] | MIC [14] [µg/mL] | MIC [15] [µg/mL] | inhibition zone (IZ) [16] [mm] | MIC [17] [µg/mL] | viability at 72 h, 16 ug/ml [19] [%] | viability at 72 h, 2 ug/ml [21] [%] | viability at 72 h, 32 ug/ml [22] [%] | other results |
| --- | --- | --- | --- | --- | --- | --- | --- | --- | --- | --- | --- | --- | --- | --- | --- | --- | --- | --- | --- | --- | --- |
| C[Si]1(C)OB(O)c2c(F)c(F)c(F)c(F)c21 | 64 | > 64 | 64 | 64 | > 64 | > 64 | 32 | 32 | 64 | 32 | 13 | 64 | 64 | > 64 | > 64 | 19 | 16 |  |  |  |  |
| C[Si]1(C)OB(O)c2c(F)c3c(c(F)c21)B(O)OC3 | 64 | 64 | 64 | 64 | > 64 | > 64 | 32 | 32 | > 64 | 32 | 13 | 64 | 64 | > 64 | > 64 | 19 | 32 |  |  |  | pKa [18]: 7.8 |
| C[Si]1(C)OB(O)c2ccc(B(O)O)cc21 | 32 | 64 | 64 | 64 | > 64 | > 64 | 8 | 32 | 64 | 16 | 13 | 64 | 64 | > 64 | > 64 | 19 | 8 | 120 | 124 | 102 | MBC [20]: 400 µg/mL (≈ 1800 µM); viability at 72 h, 4 ug/ml [23]: 129%; viability at 72 h, 1 ug/ml [24]: 117%; viability at 72 h, 0.5 ug/ml [25]: 112% |
| C[Si]1(C)OB(O)c2ccc(F)c(F)c21 | 64 | > 64 | 64 | > 64 | > 64 | > 64 | 32 | 32 | 64 | 32 | 13 | 32 | 64 | > 64 | > 64 | 19 | 16 | 99 | 113 | 74 | viability at 72 h, 4 ug/ml [23]: 111%; viability at 72 h, 1 ug/ml [24]: 114%; viability at 72 h, 0.5 ug/ml [25]: 108% |
